Screens as filed in PubChem BioAssay.
T cruzi growth-1 – inhibitors of T. cruzi proliferation; 5.9% of 77,000 active; AID 624255; inhibition, % at 8.34 µM; T. cruzi beta-gal in NIH3T3, GalScreen luminescence, 90 h;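 active = mean inhibition above about 93%, with at least 55% of replicates each passing it, limit read from the data, passing the limit was not always enough; inconclusive = only one of those two conditions holds; inactive = neither condition holds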
KDM4C inh – KDM4C (human) demethylase inhibition | Q9H3R0 | GST-KDM4C 2-372, H3K9me3 peptide, LANCE TR-FRET | inhibition, % at 12.5 µM | 0.15% of 96,000 active | AID 720574;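 active = mean replicate inhibition above about 25%, with at least 55% of replicates also reaching it, limit read from the data, passing the limit was not always enough; inconclusive = only one of those two conditions met; inactive = neither condition met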
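Test system – GST-tagged GASC-1 (JMJD2C) catalytic fragment, aa 2-372 · Medium – HEPES buffer, pH 7.5, plus ascorbate · Reagent – H3K9me3 peptide with Fe(II)/2OG · Compound – one test concentration per compound · Timing – 30 min reaction, 60 min detection, RT · Technique – TR-FRET with Eu antibody and ULight streptavidin, EDTA stop · Read-out basis – inhibition from TR-FRET ratio decrease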
IDH1 R132H inh – inhibitors of human IDH1 R132H | IDH1 R132H reductase, diaphorase/resazurin fluorescence, 60 min | inhibition, % at 10 µM | AID 624101 | 0.18% of 70,000 active | O75874; in the data active = inhibition above about 34%; inconclusive = no clear call, values can overlap the other calls; inactive = below about 11%;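 note: 0% = DMSO and 100% = no enzyme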
Target sequence (O75874 whole entry R132H): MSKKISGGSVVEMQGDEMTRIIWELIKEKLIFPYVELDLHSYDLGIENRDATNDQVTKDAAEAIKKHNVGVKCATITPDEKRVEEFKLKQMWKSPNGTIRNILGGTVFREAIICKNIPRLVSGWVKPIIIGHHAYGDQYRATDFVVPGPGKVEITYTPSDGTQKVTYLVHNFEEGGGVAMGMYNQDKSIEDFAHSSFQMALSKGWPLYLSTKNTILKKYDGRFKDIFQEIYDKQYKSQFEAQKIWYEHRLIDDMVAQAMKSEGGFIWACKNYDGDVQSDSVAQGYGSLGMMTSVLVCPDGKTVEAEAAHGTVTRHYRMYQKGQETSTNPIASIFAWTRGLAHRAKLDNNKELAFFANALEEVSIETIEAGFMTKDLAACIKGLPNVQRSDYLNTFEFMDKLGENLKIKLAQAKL
T cruzi growth-2 – blocks T. cruzi growth in NIH3T3 host cells | shares compounds with T cruzi growth-1 | T. cruzi beta-gal in NIH3T3, GalScreen luminescence, 90 h | inhibition, % at 8.35 µM | 72% of 5,600 active;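 active = mean replicate inhibition above about 95% and at least 55% of replicates individually reaching it, limit read from the data; inconclusive = only one of the two criteria is met; inactive = neither criterion is met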
T cruzi growth-3 – Trypanosoma cruzi proliferation inhibition | inhibition, % at 2.09 µM | T. cruzi beta-gal in NIH3T3, GalScreen luminescence, 90 h | AID 651740 | shares compounds with T cruzi growth-1 | 21% of 5,600 active;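 active = mean inhibition above about 95%, with at least 55% of replicates also reaching it, limit read from the data; inconclusive = meets just one of the two conditions; inactive = meets neither condition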;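 note: plate controls were neutral control median for no effect and positive control median for full effect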
NIH3T3 tox – kills mouse NIH/3T3 fibroblasts; 14% of 5,600 active; shares compounds with T cruzi growth-1; NIH/3T3 viability, CellTiter-Glo ATP luminescence, 90 h; cytotoxicity (signal decrease), % at 8.35 µM; AID 651742;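 active = mean signal decrease across replicates above about 35% based on untreated-well scatter, with enough replicates individually passing, limit read from the data; inconclusive = no rule stated though some were filed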;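 note: 0% = median of neutral control wells and 100% = median of positive control wells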
NIH3T3 tox 2 – NIH/3T3 (mouse) viability loss; inhibition, % at 24.9 µM; shares compounds with T cruzi growth-1; NIH/3T3 viability, CellTiter-Glo ATP luminescence, 90 h; 56% of 5,600 active; AID 651744;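 active = mean loss of cell viability signal at or above a set limit, and enough replicates individually reaching it; inconclusive = meets only the mean limit or only the replicate share; inactive = meets neither condition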;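 note: 0% = median of neutral control wells and 100% = median of positive control wells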
* marks the source's active call; other numbers are inactive results; u = inconclusive; x = no result shown. Only a selection was taken, and hits are over-represented in it overall.

SMILES	T cruzi growth-1	KDM4C inh	IDH1 R132H inh	T cruzi growth-2	T cruzi growth-3	NIH3T3 tox	NIH3T3 tox 2
COc1ccc(-c2cn(CC[C@@H]3CC[C@@H](NC(=O)Nc4ccc(F)cc4)[C@H](CO)O3)nn2)cc1	x	1	x	x	x	x	x
Cc1cccc(-c2ccc([C@H]3[C@H]4CN(S(=O)(=O)c5ccccc5C)CCCCN4[C@H]3CO)cc2)c1	103*	-1	x	106*	92	2	38*
CN1CCN(C(=O)C[C@@H]2CC[C@@H]3[C@H](COC[C@H](O)CN3S(=O)(=O)c3cccc(F)c3)O2)CC1	-79	0	x	x	x	x	x
C[C@H](CO)N1C[C@H](C)[C@@H](CN(C)S(=O)(=O)c2ccc(Cl)cc2)OCCCC[C@H](C)Oc2ccc(NC(=O)NC3CCCCC3)cc2C1=O	106*	0	x	109*	75	-10	0
Cc1ccc(S(=O)(=O)Nc2ccc3c(c2)C(=O)N([C@H](C)CO)C[C@H](C)[C@H](CN(C)S(=O)(=O)c2ccc(F)cc2)OCCCC[C@H](C)O3)cc1	120*	-1	x	103*	107*	-12	16
O=C(NCC[C@H]1CC[C@@H](NC(=O)c2cccnc2)[C@@H](CO)O1)Nc1ccc(C(F)(F)F)cc1	-29	3	0	x	x	x	x
COc1ccc(C#Cc2ccc3c(c2)[C@@H]2[C@@H](CCN2C(=O)c2ccncc2)[C@@H](CO)N3)cc1	122*	1	x	105*	57	-18	13
C[C@@H]1CN([C@H](C)CO)C(=O)Cc2cc(NC(=O)CCCCCC(=O)Nc3ccccc3N)ccc2O[C@@H]1CN(C)S(=O)(=O)c1cccs1	25	4	2	x	x	x	x
CCN1[C@@H]2c3ccc(C4=CCCC4)c(=O)n3C[C@@H]2[C@@H](CO)[C@@H]1C(=O)NC1Cc2ccccc2C1	23	6	x	x	x	x	x
Cc1ccc(S(=O)(=O)Nc2ccc3c(c2)C(=O)N([C@H](C)CO)C[C@H](C)[C@H](CN(C)S(C)(=O)=O)OCCCC[C@@H](C)O3)cc1	-8	0	-1	x	x	x	x
CCC(=O)N1CCCCN2[C@@H](CO)[C@H](c3ccc(C#Cc4cccnc4)cc3)[C@@H]2C1	77	-1	x	x	x	x	x
O=C(C[C@H]1C[C@@H]2c3cc(NC(=O)C4CCOCC4)ccc3O[C@@H]2[C@@H](CO)O1)NCc1ccc(Cl)cc1	28	-2	0	x	x	x	x
C[C@@H]1CCCCO[C@H](CN(C)Cc2ccc(C(F)(F)F)cc2)[C@@H](C)CN([C@H](C)CO)C(=O)c2cc(NC(=O)C3CCCCC3)ccc2O1	70	2	x	x	x	x	x
COc1ccc(CN(C)C[C@H]2OCCCC[C@H](C)Oc3ccc(NS(=O)(=O)c4ccc(OC)cc4)cc3C(=O)N([C@H](C)CO)C[C@@H]2C)cc1	20	1	10	x	x	x	x
COc1ccc(NC(=O)N2CCCCN3[C@H](CO)[C@H](c4ccc(C#Cc5ccccn5)cc4)[C@@H]3C2)cc1	44	1	x	x	x	x	x
CC(C)CC#Cc1ccc2c(c1)O[C@@H](CN(C)Cc1ccccn1)[C@H](C)CN([C@@H](C)CO)S2(=O)=O	131*	1	5	109*	91	14	103*
CCC(=O)N1CCCCN2[C@H](CO)[C@H](c3ccc(-c4cccnc4)cc3)[C@H]2C1	114*	1	x	37	24	-3	9
COc1cccc(C(=O)Nc2ccc3c(c2)C(=O)N(C)[C@H]2CC[C@@H](CC(=O)N[C@H](C)c4ccccc4)O[C@@H]2CO3)c1	5	2	x	x	x	x	x
C[C@@H]1CN([C@@H](C)CO)S(=O)(=O)c2ccc(C#CC3CCCC3)cc2O[C@@H]1CN(C)C(=O)Cc1ccncc1	122*	1	0	97*	79	13	62*
Cc1cc2ncn(CC(O)COc3ccc(C(C)C)cc3)c2cc1C (configuration not stated)	x	x	-1	x	x	x	x
C[C@@H]1CN([C@@H](C)CO)S(=O)(=O)c2ccc(C3=CCCC3)cc2O[C@@H]1CN(C)C(=O)Cc1ccncc1	x	-1	x	x	x	x	x
O=C(C[C@@H]1C[C@H]2c3cc(NC(=O)c4ccc5c(c4)OCO5)ccc3O[C@H]2[C@H](CO)O1)NCc1ccc(Oc2ccccc2)cc1	113*	-2	0	103*	20	69*	51*
CN1C(=O)c2cc(NC(=O)Cc3cccs3)ccc2OC[C@H]2O[C@@H](CC(=O)N[C@@H]3CCN(Cc4ccccc4)C3)CC[C@H]21	90	3	x	x	x	x	x
